Active and inactive are the calls of the source. The rule behind the calls is not given here.
Assays:
L132 [1] = assay: Cytoprotective activity against IR-induced PARP cleavage in human L-132 cells at 3 uM pretreated for 1 hr followed by 10 Gy irradiation measured after 48 hrs by immunoblotting analysis; format: functional, cell-based
How it was run: (§1)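 Human embryonic lung L132 cells in RPMI with 10% FBS. 1 h pretreatment at 3 μM, then 0.5 μM paclitaxel or 20 μM cisplatin for 24 h, or 10 Gy 137Cs γ-rays (3.81 Gy/min) for 48 h. Cleaved PARP and caspase-3 immunoblotted (ECL); bands normalized to loading control, fold-change vs negative control, ≥3 independent experiments.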

MEF = assay: Cytoprotective activity against IR-induced PARP cleavage in HSF1 deficient MEF at 3 uM pretreated for 1 hr followed by 10 Gy irradiation measured after 48 hrs by immunoblotting analysis; format: functional, cell-based; settings: Mus musculus
How it was run: (§2)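 HSF1+/+ or HSF1−/− MEFs in DMEM with heat-inactivated 10% FBS, nonessential amino acids, glutamine, HEPES, 37 °C, 5% CO2. 1 h pretreatment at 3 μM, then 0.5 μM paclitaxel or 20 μM cisplatin for 24 h, or 10 Gy 137Cs γ-rays (3.81 Gy/min) for 48 h. Cleaved PARP and caspase-3 immunoblotted; bands normalized to loading control, fold-change vs negative control, ≥3 independent experiments.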

[2] = target: T1, Heat shock factor protein 1 (Mus musculus) (UniProt P38532); assay: Activation of HSF1 in MEF assessed as protection against cisplatin-induced PARP cleavage at 3 uM pretreated for 1 hr followed by cisplatin addition measured after 24 hrs by immunoblotting analysis; format: cell-based; how it was run: as §2
T1 sequence (whole entry): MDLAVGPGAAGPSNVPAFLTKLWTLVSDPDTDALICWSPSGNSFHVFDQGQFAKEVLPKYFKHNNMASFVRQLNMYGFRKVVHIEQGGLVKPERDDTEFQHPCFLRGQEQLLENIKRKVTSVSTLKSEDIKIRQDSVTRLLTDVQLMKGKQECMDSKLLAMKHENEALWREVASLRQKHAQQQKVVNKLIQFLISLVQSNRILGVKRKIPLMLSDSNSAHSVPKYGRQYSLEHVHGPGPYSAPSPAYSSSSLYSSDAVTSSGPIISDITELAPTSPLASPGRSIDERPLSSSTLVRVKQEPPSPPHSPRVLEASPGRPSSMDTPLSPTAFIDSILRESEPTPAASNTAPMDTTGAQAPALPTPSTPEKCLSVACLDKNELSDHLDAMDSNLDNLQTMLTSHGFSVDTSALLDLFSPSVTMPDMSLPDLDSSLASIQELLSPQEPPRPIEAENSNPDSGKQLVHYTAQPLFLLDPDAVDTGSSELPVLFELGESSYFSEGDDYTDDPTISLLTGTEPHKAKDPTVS

[3] = target: T1, Heat shock factor protein 1 (Mus musculus); assay: Activation of HSF1 in MEF assessed as protection against paclitaxel-induced caspase3 cleavage at 3 uM pretreated for 1 hr followed by paclitaxel addition measured after 24 hrs by immunoblotting analysis; format: cell-based; how it was run: as §2
[4] = target: T2, Heat shock factor protein 1 (Homo sapiens) (UniProt Q00613); assay: Activation of HSF1 in human L132 cells assessed as increase in HSP70 mRNA expression at 3 uM after 12 hrs by RT-PCR analysis; format: cell-based
T2 sequence (whole entry): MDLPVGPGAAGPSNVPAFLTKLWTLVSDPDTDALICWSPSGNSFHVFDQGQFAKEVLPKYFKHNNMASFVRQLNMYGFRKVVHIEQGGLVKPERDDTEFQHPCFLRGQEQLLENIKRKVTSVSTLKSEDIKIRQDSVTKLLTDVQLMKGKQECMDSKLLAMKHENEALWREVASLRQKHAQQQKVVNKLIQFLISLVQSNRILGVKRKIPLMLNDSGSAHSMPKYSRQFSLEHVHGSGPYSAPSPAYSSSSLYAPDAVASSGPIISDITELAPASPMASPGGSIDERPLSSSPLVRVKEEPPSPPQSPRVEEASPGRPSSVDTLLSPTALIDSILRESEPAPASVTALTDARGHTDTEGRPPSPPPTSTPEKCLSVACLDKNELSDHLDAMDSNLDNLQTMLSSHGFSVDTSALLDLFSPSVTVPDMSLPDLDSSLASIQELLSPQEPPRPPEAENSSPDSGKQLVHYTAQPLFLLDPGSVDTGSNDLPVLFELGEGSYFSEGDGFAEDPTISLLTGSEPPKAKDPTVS
How it was run: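 L132 human lung fibroblasts treated 12 h at 3 μM; hsp27 and hsp70 mRNA measured by RT-PCR under the same conditions as immunoblotting. Celastrol 1 μM positive control.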

[5] = target: T2, Heat shock factor protein 1 (Homo sapiens); assay: Induction of HSF1 phosphorylation at Ser326 residue in human L-132 cells at 3 uM after 12 hrs by immunoblotting analysis; format: cell-based
How it was run: (§3)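 L132 cells treated at 3 μM for 12 h, or at various doses for 12 h, or at 3 μM over a time course. Lysates resolved by SDS-PAGE, blotted to nitrocellulose, milk-blocked, primary antibodies 18 h at 4 °C, ECL detection. HSP27, HSP70 and Ser326-phospho-HSF1 bands normalized to loading control; ≥3 independent experiments; celastrol 1 μM positive control.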

[6] = target: T2, Heat shock factor protein 1 (Homo sapiens); assay: Activation of HSF1 in human NCI-H460 cells assessed as upregulation of HSP70 protein levels at 10 to 30 uM after 12 hrs by Western blot analysis; format: cell-based
How it was run: (§4)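 NCI-H460 cells treated 12 h at 10 or 30 μM; HSF1, HSP27 and HSP70 detected by Western blot.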

Mus musculus [7] = assay: Protection against IR-induced reduction in cellular proliferation in ICR mouse at 10 mg/kg, ip administered once before and three times after 4.5 Gy irradiation measured after 9 days by Ki67 staining-based immunohistochemical analysis; format: functional, organism-based
How it was run: (§5)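 Female ICR mice (5–6 weeks) given 4.5 Gy whole-body IR, dosed ip at 10 mg/kg once before and three times after IR; 5 per group, sacrificed day 9. BM cellularity from H&E (hematopoietic cells per 200×200 μm area); peripheral WBC, lymphocytes, neutrophils; Ki67 IHC counted in five fields per femur; relative spleen weight vs control. Means ± SD, Student's t test.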

[8] = target: T2, Heat shock factor protein 1 (Homo sapiens); assay: Activation of HSF1 in human NCI-H460 cells assessed as upregulation of HSP25 protein levels at 10 to 30 uM after 12 hrs by Western blot analysis; format: cell-based; how it was run: as §4
Mus musculus [9] = assay: Protection against IR-induced mortality in ICR mouse assessed as increase in mean survival days at 5 to 10 mg/kg, ip administered once before and three times after 7 Gy irradiation measured daily for 30 days; format: functional, organism-based
How it was run: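 Female ICR mice (5–6 weeks, 25–30 g) given 7 Gy whole-body IR; dosed ip at 5 or 10 mg/kg once before and three times after IR, DMSO stock diluted in modified PBS. Survival days and radiation sickness signs checked twice daily; 10 mice per group.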

[10] = target: T2, Heat shock factor protein 1 (Homo sapiens); assay: Activation of HSF1 in human L132 cells assessed as increase in HSP25 protein levels at 3 uM after 12 hrs by immunoblotting analysis; format: cell-based; how it was run: as §3
L132 [11] = assay: Cytoprotective activity against paclitaxel-induced PARP cleavage in human L-132 cells at 3 uM pretreated for 1 hr followed by paclitaxel addition measured after 24 hrs by immunoblotting analysis; format: functional, cell-based; how it was run: as §1
Mus musculus [12] = assay: Protection against IR-induced reduction of spleen weight in ICR mouse at 10 mg/kg, ip administered once before and three times after irradiation measured after 9 days; format: functional, organism-based; how it was run: as §5

SMILES	Activity (L132 [1])	Activity (MEF)	Activity [2]	Activity [3]	Activity [4]	Activity [5]	Activity [6]	Activity (Mus musculus [7])	Activity [8]	Activity (Mus musculus [9])	Activity [10]	Activity (L132 [11])	Activity (Mus musculus [12])
COc1cc(/C=C/CO)ccc1O [CONIFERYL ALCOHOL]	Active	inactive	Active	Active	Active	Active	Active	Active	Active	Active	Active	Active	Active
COc1cc(/C=C/C=O)ccc1O [CONIFERYL ALDEHYDE]	Active	inactive	Active	Active	Active	Active	Active	Active	Active	Active	Active	Active	Active
